Source: PubChem
Hits are enriched below; roughly 2% of the tested compounds scored in any of these assays.
PglD inh: C. jejuni PglD acetyltransferase inhibitors, primary screen, biochemical, DTNB colorimetric, single point; UDP-N-acetylbacillosamine N-acetyltransferase PglD (Campylobacter jejuni); purified PglD enzyme, DTNB colorimetric CoA detection; 360,000 compounds, 0.098% hits; inhibition, % at 12.5 µM; AID 602405, 2012; in the data active = inhibition above about 16%, passing the limit was not always enough
rRNA inh HTS: reduced GFP signal of wild-type E. coli, primary screen, bacterial rRNA inhibitor project, GFP/RFP fluorescence, OD600, single point; AID 720706, 2013; E. coli WT GFP vs humanized-ribosome RFP mutants, 24 h; stronger effect = lower value; DMSO median 0, no signal -100; 350,000 compounds, 1.6% hits; GFP signal change (wild-type ribosome), % (test concentration not listed);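 active = significant combined selectivity score with lowered wild-type GFP, culture density cut under 30%, mutant RFP and density less affected; inactive = any of these conditions unmet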
RAD54 inh: inhibitors of human RAD54 branch migration, primary screen, biochemical, fluorescence, single point; RAD54 Holliday junction branch migration, FAM/BHQ fluorescence; inhibition, % at 10.4 µM; 360,000 compounds, 0.14% hits;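 active = mean normalized replicate activity at least 40 and at least half of replicates scoring 40 or more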;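 also: 0% = median of neutral control wells and 100% = median of positive control wells; inhibitors cause a drop in the FAM fluorescence signal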
RAD52 inh: RAD52 DNA annealing inhibitors, primary screen, biochemical, FRET, single point, set 2; recombinant RAD52 DNA annealing, FRET fluorescence; inhibition, % at 18.7 µM; 360,000 compounds, 0.46% hits; AID 651710, 2012;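 active = every replicate showing at least 50% inhibition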
Target sequence (P43351 whole entry, looked up): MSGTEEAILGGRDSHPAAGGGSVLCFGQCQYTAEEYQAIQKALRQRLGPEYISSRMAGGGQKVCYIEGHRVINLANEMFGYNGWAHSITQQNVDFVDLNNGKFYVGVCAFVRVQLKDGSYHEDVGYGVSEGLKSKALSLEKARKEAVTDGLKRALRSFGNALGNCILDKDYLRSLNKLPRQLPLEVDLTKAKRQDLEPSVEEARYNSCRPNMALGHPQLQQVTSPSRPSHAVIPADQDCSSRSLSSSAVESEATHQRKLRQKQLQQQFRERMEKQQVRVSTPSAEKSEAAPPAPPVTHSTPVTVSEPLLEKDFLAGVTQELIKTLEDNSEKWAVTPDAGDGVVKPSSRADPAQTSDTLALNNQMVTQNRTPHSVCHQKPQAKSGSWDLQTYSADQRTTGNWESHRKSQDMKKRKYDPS
E-selectin induc: E-selectin induction in HUVECs, primary screen, imaging, HUVEC, immunofluorescence imaging, single point; normalized: neutral wells 0, TNF-alpha wells 100; P16581; activation, % at 7.58 µM; 260,000 compounds, 0.37% hits;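 active = mean E-selectin-positive cell signal at least 10% of the positive control, reached in at least 60% of replicates, without over 20% cell loss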
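Read-out basis: % PE-positive cells; Test system: HUVEC primary endothelial cells; Technique: immunofluorescence imaging; Dosing: single-point compound dose.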
Xi reactivation: activators of inactive X chromosome reactivation, primary screen, imaging, XiGFP fibroblasts, GFP high-content imaging, set 2; XiGFP mouse fibroblasts, % GFP-positive cells imaging, 3 d; cells co-treated with 5-aza-dC sensitizer; scaled so ellipticine positive control = 100%; activation, % at 7.58 µM; 360,000 compounds, 0.055% hits; AID 743238, 2013;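 active = mean normalized replicate activation at least 10% and every replicate at or above 10%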;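 also: 0% = median of on-plate neutral control wells and 100% = ellipticine 6 µM median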
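Assay system: SV40-immortalized XiGFP fibroblast cells, line 68-5-11; buffer or medium: DMEM plus 5-aza-dC sensitizer; compound: one concentration, pinned; timing: compounds 3 days, fix/stain 15 min at room temperature; benchmarks: positive control ellipticine, 6 µM final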
Numbers without * were called inactive; / = not tested or not shown.

SMILES	PglD inh	rRNA inh HTS	RAD54 inh	RAD52 inh	E-selectin induc	Xi reactivation
O=C1[C@@H](Cc2ccc(C(F)(F)F)cc2)CCn2cc(nn2)COC[C@@H]2CCCCN12	/	-2	/	/	/	0
Cc1cccc(C)c1OCc1n[nH]c(=S)n1-c1ccccc1	6	-29*	2	0	2	0
Cc1ccc(S(=O)(=O)Nc2ccc3c(c2)C(=O)N([C@@H](C)CO)C[C@@H](C)[C@@H](CN(C)CC2CC2)O3)cc1	-1	8	0	5	-6	0
N/C(=N/OC(=O)c1ccccc1Cl)c1nonc1N	/	-23*	/	-19	/	0
O=C(NC(=S)NCc1ccco1)c1ccc([N+](=O)[O-])cc1	/	-5.5*	/	-9	0	0
Cc1ccc(S(=O)(=O)N(C)C[C@H]2Oc3ncc(-c4ccccc4)cc3C(=O)N([C@H](C)CO)C[C@@H]2C)cc1	3	-8	7	-1	0	0
CNC[C@H]1OCCCC[C@@H](C)Oc2ccc(NC(=O)NC3CCCCC3)cc2C(=O)N([C@H](C)CO)C[C@H]1C	3	4	11	-83	0	-1
O=C(Nc1ccc2nc(-c3ccc4nc[nH]c4c3)[nH]c2c1)c1cccs1	0	/	-7	/	/	/
Cc1noc(C)c1S(=O)(=O)Nc1ccc2c(c1)C(=O)N([C@@H](C)CO)C[C@H](C)[C@H](CN(C)Cc1ccc3c(c1)OCO3)O2	1	-1	0	7	401*	-1
COC(=O)c1ccc2nc(-c3ccccc3)c(Cc3ccc(C)cc3)n2c1	/	-27*	/	-46	0	0
CCOC(=O)c1sc(CS(=O)(=O)c2ccc(Cl)cc2)nc1C	/	10	/	-10	/	0
Oc1ccc(/C=N/Nc2cc(N3CCOCC3)nc(N3CCOCC3)n2)cc1O	/	-25*	/	1	0	0
Cc1noc(C)c1S(=O)(=O)Nc1ccc2c(c1)C(=O)N([C@H](C)CO)C[C@@H](C)[C@@H](CN(C)Cc1ccccc1)OCCCC[C@H](C)O2	-2	3	0	-1	0	0
O=c1[nH]c2c(cnn2-c2ccc(Cl)cc2)c(=O)n1-c1cccc(Cl)c1	/	-35*	/	-13	0	0
CN(C)C(CNc1ccc(S(C)(=O)=O)cc1[N+](=O)[O-])c1ccccc1 (stereo unspecified)	-2	16	4	2	/	0
COc1ccc(/C=N/n2c(C)nc3ccccc3c2=O)cc1	-1	1	0	-11	31*	0
c1ccc(CCNc2nc(-c3ccccn3)nc3ccccc23)cc1	4	-53	21	-2	0	26*
Cc1ccc(OCCC(=O)OCC(=O)NCCc2ccccc2)cc1	/	-22*	/	-3	/	0
O=C(COC(=O)c1ccc(Cl)nc1)NCCc1ccc(Cl)cc1	-4	4	8	-7	0	0
C=CCOc1cccc(C2C(C(=O)c3ccco3)=C(O)C(=O)N2Cc2cccnc2)c1 (stereo unspecified)	0	0	-15	3	33*	0
COc1ccc(-c2cc(C(=O)Nc3ccc(S(=O)(=O)Nc4ncccn4)cc3)c3ccccc3n2)cc1	0	11	7	-19	5	0
CCCC#Cc1ccc2c(c1)O[C@@H](CN(C)C)[C@@H](C)CN([C@@H](C)CO)S2(=O)=O	-1	3	5	-2	0	-1
CCN(CC)S(=O)(=O)c1ccc(N2CCOCC2)c(NS(=O)(=O)c2ccc(C)cc2)c1	/	-2	/	4	-3	0
CC(C)(C)C(=O)OCc1nc(-c2ccc(Cl)cc2)cs1	3	-15	-12	-14	/	1
CCN(CC)CCC#CC(O)(c1ccccc1)C1CCCCC1 (stereo unspecified)	/	-11	/	11	/	0
SMILES	PglD inh	rRNA inh HTS	RAD54 inh	RAD52 inh	E-selectin induc	Xi reactivation
O=C(Cc1ccc(Cl)cc1)Nc1ccc(S(=O)(=O)Nc2cnc3ccccc3n2)cc1	/	-34*	/	-66	/	0
O=Cc1[nH]c2ccccc2c1N(C(=O)CCl)c1ccc([N+](=O)[O-])cc1	3	-55*	4	-3	/	0
O=C(Nc1ccc(C(=O)O)cc1)/C(=C\C=C\c1ccccc1)NC(=O)c1ccccc1Br	0	-16*	3	-14	-2	0
C[C@H](CO)N1C[C@H](C)[C@@H](CN(C)Cc2ccc(C(=O)O)cc2)Oc2ccc(NC(=O)Nc3ccc(F)cc3)cc2CC1=O	-5	0	2	3	38*	1
Cc1coc2cc3oc(=O)c(Cc4ccccc4)c(C)c3cc12	/	-22*	/	-5	1	0
CCC(=O)N1CC(=O)N2[C@@H](CO)[C@@H](c3ccc(-c4cccnc4)cc3)[C@@H]2C1	/	5	/	15	0	0
O=C(CSc1nncn1-c1ccccc1)Nc1ccccc1	9	6	-3	-13	/	0
CCCC(=O)Nc1ccc2c(c1)C(=O)N(C)C[C@H](OC)[C@@H](C)CN(CC1CCCC1)[C@H](C)CO2	/	-1	/	/	0	0
COc1ccc(NC(=O)N(C)C[C@@H]2Oc3ccc(NC(=O)c4ccncc4)cc3CC(=O)N([C@@H](C)CO)C[C@@H]2C)cc1	-2	4	0	-7	81*	0
Cc1noc(C)c1NC(=O)Nc1ccc2c(c1)CC(=O)N([C@@H](C)CO)C[C@H](C)[C@H](CN(C)C(=O)NC(C)C)O2	3	2	5	/	0	-1
